Data as given in ChEMBL document CHEMBL1250448, “Inhibitor hijacking of Akt activation” (Nat Chem Biol, 2009).
Calls of active or inactive are those of the source. No cut-off for these calls is given here.

Tests used:
[1] = Inhibition of myristoylated AKT2 M225G mutant expressed in HEK293T cells by in vitro immunoprecipitation kinase assay; type: cell-based; details: hek-293t
In short: (§1)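 Myristoylated HA-tagged Akt (wild-type or analog-sensitive isoforms) was transfected by Lipofectamine into HEK293T cells. Cells were lysed in Tris pH 7.5/NaCl/EDTA/EGTA/Triton buffer with protease and phosphatase inhibitors. Akt was immunoprecipitated overnight at 4°C on BSA-blocked anti-HA matrix, and the washed immunoprecipitate was used for the in vitro kinase assay. IC50 was determined from kinase activity.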

[2] = biological target: T1, RAC-alpha serine/threonine-protein kinase (Homo sapiens, UniProt P31749); test: Inhibition of wild type AKT1 expressed in HEK293 cells assessed as reduction of IGF1-induced GSK3-beta Ser9 phosphorylation treated 20 mins before IGF1 stimulation by immunoblotting; type: cell-based
In short: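 Untransfected HEK293 cells carrying endogenous Akt were serum-starved overnight. They were treated with compound for 20 min, then stimulated with 50 ng/ml IGF-1 for 10 min. DMSO stocks were diluted 1:1000. Lysates in Tris pH 7.5/Triton buffer with phosphatase inhibitors were immunoblotted for GSK3β Ser9 and Akt Thr308/Ser473 phosphorylation, read by ECL.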

[3] = test system: HEK-293T; test: Induction of myristoylated AKT3 M229G mutant Thr308 hyperphosphorylation expressed in HEK293T cells at 10 uM after 30 mins by immunoblotting; type: cell-based
[4] = test system: HEK-293T; test: Induction of myristoylated AKT3 M229G mutant Ser473 hyperphosphorylation expressed in HEK293T cells at 10 uM after 30 mins by immunoblotting; type: cell-based
[5] = test system: RAC-alpha serine/threonine-protein kinase (Homo sapiens), P31749 [M227G]; test: Induction of myristoylated AKT1 M227G mutant Ser473 hyperphosphorylation expressed in HEK293 cells after 30 mins by immunoblotting; details: HEK-293
[6] = test system: RAC-alpha serine/threonine-protein kinase (Homo sapiens), P31749 [M227G]; test: Inhibition of myristoylated AKT1 M227G mutant expressed in HEK293T cells assessed as reduction of GSK3-beta Ser9 phosphorylation after 30 mins by immunoblotting; type: cell-based; details: HEK-293T
[7] = test system: HEK-293T; test: Induction of myristoylated AKT2 M225G and kinase dead D289A mutant Thr308 hyperphosphorylation expressed in HEK293T cells at 10 uM after 30 mins by immunoblotting; type: cell-based
[8] = biological target: T1, RAC-alpha serine/threonine-protein kinase; test: Induction of AKT1 Thr308 phosphorylation expressed in IGF1-stimulated HEK293 cells treated 20 mins before IGF1 stimulation by immunoblotting; type: cell-based
In short: (§2)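 HEK293 cells (not transfected), serum-starved overnight, then given inhibitor for 20 min before 50 ng/ml IGF-1 for a further 10 min. Cells detached in ice-cold Ca/Mg-free PBS with 0.04% EDTA and lysed in Tris pH 7.5 Triton buffer with protease/phosphatase inhibitors. Lysates cleared at 14000 g, protein equalised by Bradford, and pThr308, pSer473 and GSK3β pSer9 read by immunoblot with ECL.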

[9] = Inhibition of myristoylated AKT3 M229G mutant expressed in HEK293T cells by in vitro immunoprecipitation kinase assay; type: cell-based; details: hek-293t
In short: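 Myristoylated HA-tagged Akt3 was expressed in HEK293T cells, which were lysed in Tris pH 7.5 buffer containing Triton X, protease and phosphatase inhibitors. Lysates were protein-normalised and immunoprecipitated overnight at 4°C on BSA-blocked anti-HA matrix. Kinase activity of the immunoprecipitate was measured in vitro across inhibitor concentrations to derive IC50.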

[10] = biological target: T1, RAC-alpha serine/threonine-protein kinase; test: Inhibition of myristoylated wild type AKT1 expressed in HEK293T cells by in vitro immunoprecipitation kinase assay; type: cell-based, HEK-293T
In short: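 Myristoylated HA-tagged wild-type or analog-sensitive Akt1/2/3 expressed in HEK293T cells, then immunoprecipitated on anti-HA matrix. The immunoprecipitate was used in an in vitro kinase assay with Tris pH 7.5 buffer containing 10 mM MgCl2, β-glycerophosphate, orthovanadate and 2 mM DTT. IC50 determined from inhibitor titration.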

[11] = test system: HEK-293T; test: Induction myristoylated AKT2 M225G mutant Thr308 hyperphosphorylation expressed in HEK293T cells at 10 uM after 30 mins by immunoblotting; type: cell-based
[12] = biological target: T1, RAC-alpha serine/threonine-protein kinase; test: Induction of AKT1 Ser473 phosphorylation expressed in IGF1-stimulated HEK293 cells treated 20 mins before IGF1 stimulation by immunoblotting; type: cell-based; in short: as §2
[13] = test system: HEK-293T; test: Induction of nonmyristoylated AKT2 M225G and kinase dead D289A mutant Thr308 hyperphosphorylation expressed in HEK293T cells at 10 uM after 30 mins by immunoblotting; type: cell-based
[14] = test system: HEK-293T; test: Induction myristoylated AKT2 M225G mutant Ser473 hyperphosphorylation expressed in HEK293T cells at 10 uM after 30 mins by immunoblotting; type: cell-based
[15] = test system: RAC-alpha serine/threonine-protein kinase (Homo sapiens), P31749 [M227G]; test: Induction of myristoylated AKT1 M227G mutant Thr308 hyperphosphorylation expressed in HEK293 cells after 30 mins by immunoblotting; details: HEK-293
[16] = biological target: RAC-alpha serine/threonine-protein kinase (Homo sapiens, UniProt P31749, M227G); test: Inhibition of myristoylated AKT1 M227G mutant expressed in HEK293T cells by in vitro immunoprecipitation kinase assay; type: cell-based, HEK-293T; in short: as §1
Sequence of RAC-alpha serine/threonine-protein kinase (Homo sapiens, UniProt P31749, M227G) (P31749 whole entry M227G): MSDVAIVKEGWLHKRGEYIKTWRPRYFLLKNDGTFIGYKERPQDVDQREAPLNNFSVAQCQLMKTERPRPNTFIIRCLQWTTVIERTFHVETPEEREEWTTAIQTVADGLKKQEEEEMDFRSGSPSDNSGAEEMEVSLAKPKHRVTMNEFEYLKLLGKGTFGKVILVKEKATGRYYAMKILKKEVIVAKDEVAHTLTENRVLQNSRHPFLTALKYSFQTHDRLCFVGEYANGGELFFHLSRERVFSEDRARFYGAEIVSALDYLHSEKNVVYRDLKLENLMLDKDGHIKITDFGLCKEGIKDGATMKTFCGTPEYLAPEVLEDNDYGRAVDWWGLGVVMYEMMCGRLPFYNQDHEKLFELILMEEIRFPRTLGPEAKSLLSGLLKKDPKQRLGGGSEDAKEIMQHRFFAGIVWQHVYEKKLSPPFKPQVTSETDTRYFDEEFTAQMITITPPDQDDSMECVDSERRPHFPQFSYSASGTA

Sequence of RAC-alpha serine/threonine-protein kinase (Homo sapiens), P31749 [M227G] (P31749 whole entry M227G): as above
T1 sequence (P31749 whole entry): as the sequence (P31749 whole entry M227G) above, with G227M counted along it

CC(C)(C)n1nc(Cc2cccc(I)c2)c2c(N)ncnc21
IC50 [1]: 240 nM
inhibition [2]: inactive
Activity [3]: Active
Activity [4]: Active
Activity [5]: Dose-dependent effect
inhibition [6]: Active
Activity [7]: Active
Activity [8]: inactive
IC50 [9]: 120 nM
IC50 [10]: > 10000 nM
Activity [11]: Active
Activity [12]: inactive
Activity [13]: Active
Activity [14]: Active
Activity [15]: Dose-dependent effect
IC50 [16]: 28 nM
